Assay results: ChEMBL document CHEMBL1125311, “Inhibition of human leukocyte elastase. 4. Selection of a substituted cephalosporin (L-658,758) as a topical aerosol” (J Med Chem, 1992)

What was measured:
Cricetinae gen. sp. [1] = experiment: Compound was evaluated in vivo for inhibition of HLE-induced hemorrhage in hamster lung at 100 microg, 30 min after administration prior to HLE; assay type: functional, Cricetulus griseus
In short: (§1)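 Hamster, intratracheal dosing of compound (per animal) 30 min before IT instillation of 50 μg HLE (50 units in Experimental); hemorrhage read 3 h later: lungs lavaged with saline, hemoglobin in lavage measured at 414 nm. Percent inhibition from drug-treated vs vehicle-treated hemorrhage; three animals per dose and time. Titration at 100, 30, 10, 3 μg/animal gives ED50.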

Cricetinae gen. sp. [2] = experiment: Compound was evaluated in vivo for inhibition of HLE-induced hemorrhage in hamster lung at 30microg, 30 min after administration prior to HLE; assay type: functional, Cricetulus griseus; in short: as §1
Neutrophil elastase = target: T1, Neutrophil elastase (Homo sapiens, UniProt P08246); experiment: In vitro inhibitory activity against human leukocyte elastase
T1 sequence (P08246 whole entry): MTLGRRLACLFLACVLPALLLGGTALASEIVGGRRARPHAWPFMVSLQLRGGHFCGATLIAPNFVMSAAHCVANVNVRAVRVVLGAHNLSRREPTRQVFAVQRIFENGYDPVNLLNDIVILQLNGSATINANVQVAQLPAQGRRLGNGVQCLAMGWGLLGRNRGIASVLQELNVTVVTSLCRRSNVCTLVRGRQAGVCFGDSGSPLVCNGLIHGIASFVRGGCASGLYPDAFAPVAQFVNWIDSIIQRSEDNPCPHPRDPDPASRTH

Cricetinae gen. sp. [3] = experiment: Compound was evaluated in vivo for inhibition of HLE-induced hemorrhage in hamster lung at 200 microg, 2 hr after administration prior to HLE; assay type: functional, Cricetulus griseus
In short: (§2)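 Hamster duration protocol: 200 μg/animal given intratracheally 60, 120, 180 or 240 min before IT HLE instillation; hemorrhage scored after 3 h as hemoglobin (414 nm) in saline lung lavage, relative to vehicle-treated animals; three animals per point. T50 taken as time at which 50% inhibition is still obtained.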

Cricetinae gen. sp. [4] = experiment: Compound was evaluated in vivo for inhibition of HLE-induced hemorrhage in hamster lung at 200 microg, 4 hr after administration prior to HLE; assay type: functional, Cricetulus griseus; in short: as §2
Cricetinae gen. sp. [5] = experiment: Compound was evaluated in vivo for inhibition of HLE-induced hemorrhage in hamster lung at 200 microg, 3h after administration prior to HLE; assay type: functional, Cricetulus griseus; in short: as §2
[6] = target: T2, Neutrophil elastase (Homo sapiens) (UniProt P08246)
T2 sequence (whole entry): T1 sequence (P08246 whole entry)

Cricetinae gen. sp. [7] = experiment: Compound was evaluated in vivo for inhibition of HLE-induced hemorrhage in hamster lung at 200 microg, 1 hr after administration prior to HLE; assay type: functional, Cricetulus griseus; in short: as §2
Cricetinae gen. sp. [8] = experiment: Compound was evaluated in vivo for inhibition of HLE-induced hemorrhage in hamster lung at 200 microg 4 hr after administration prior to HLE; assay type: functional, Cricetulus griseus; in short: as §2
[9] = Half-life value of the compound.; assay type: ADME
In short: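 Chemical stability: compound dissolved at 1 mg/mL in 0.5 M MOPS, pH 8.0, held at 25 °C in capped vial; aliquots quenched in 2% aqueous TFA and analysed by reverse-phase HPLC over one to two half-lives. Peak areas fit to first-order decay F(t)=A/2^(t/t1/2) to give t1/2.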

Cricetinae gen. sp. [10] = experiment: Compound was evaluated in vivo for inhibition of HLE-induced hemorrhage in hamster lung at 200 microg 3h after administration prior to HLE; assay type: functional, Cricetulus griseus; in short: as §2
Cricetinae gen. sp. [11] = experiment: Compound was evaluated in vivo for inhibition of HLE-induced hemorrhage in hamster lung at 200 microg 1 hr after administration prior to HLE; assay type: functional, Cricetulus griseus; in short: as §2
Cricetinae gen. sp. [12] = experiment: Compound was evaluated in vivo for inhibition of HLE-induced hemorrhage in hamster lung at 200 microg 2 hr after administration prior to HLE; assay type: functional, Cricetulus griseus; in short: as §2
Cricetinae gen. sp. [13] = experiment: Compound was evaluated in vivo for inhibition of HLE-induced hemorrhage in hamster lung at 10 ug 30 min after administration prior to HLE; assay type: functional, Cricetulus griseus; in short: as §1
Cricetinae gen. sp. [14] = experiment: Compound was evaluated in vivo for inhibition of HLE-induced hemorrhage in hamster lung at 30 ug 30 min after administration prior to HLE; assay type: functional, Cricetulus griseus; in short: as §1
Cricetinae gen. sp. [15] = experiment: Compound was evaluated in vivo for inhibition of HLE-induced hemorrhage in hamster lung at 100 microg 30 min after administration prior to HLE; assay type: functional, Cricetulus griseus; in short: as §1
Cricetinae gen. sp. [16] = experiment: Compound was evaluated in vivo for inhibition of HLE-induced hemorrhage in hamster lung at 3 ug 30 min after administration prior to HLE; assay type: functional, Cricetulus griseus; in short: as §1
Cricetinae gen. sp. [17] = experiment: Compound was evaluated in vivo for inhibition of HLE-induced hemorrhage in hamster lung at 100 microg, 30 min after administration; assay type: functional, Cricetulus griseus; in short: as §1
Cricetinae gen. sp. [18] = experiment: Compound was evaluated in vivo for inhibition of HLE-induced hemorrhage in hamster lung at 400 microg, 30 min after administration; assay type: functional, Cricetulus griseus

`CO[C@H]1C(=O)N2C(C(=O)N(CC(=O)O)Cc3ccccc3)=C(COC(C)=O)CS(=O)(=O)[C@H]12` gave an Inhibition (Cricetinae gen. sp. [1]) of 42%, an Inhibition (Cricetinae gen. sp. [2]) of 30% and a Ki (Neutrophil elastase) of 6.1 µM.

For `CO[C@H]1C(=O)N2C(C(=O)N(C)CC(=O)O)=C(COC(=O)c3ccccc3)CS(=O)(=O)[C@H]12`, the Inhibition (Cricetinae gen. sp. [3]) was 58%, the Inhibition (Cricetinae gen. sp. [1]) was 87% and the Inhibition (Cricetinae gen. sp. [4]) was 5%. For the same compound, the Inhibition (Cricetinae gen. sp. [5]) was 38%, the Inhibition (Cricetinae gen. sp. [2]) was 58% and the k obs / 1 [6] was 600 M⁻¹ s⁻¹. The Inhibition (Cricetinae gen. sp. [7]) was 88%.

In the case of `CO[C@H]1C(=O)N2C(C(=O)N(C)CCC(=O)O)=C(COC(C)=O)CS(=O)(=O)[C@H]12`, the Inhibition (Cricetinae gen. sp. [8]) is reported as 33%, the k obs / 1 [6] is reported as 500 M⁻¹ s⁻¹ and the half-life [9] is reported as 24 h. It also gave an Inhibition (Cricetinae gen. sp. [10]) of -1%, an Inhibition (Cricetinae gen. sp. [11]) of 80% and an Inhibition (Cricetinae gen. sp. [12]) of 39%.

In the case of `CO[C@H]1C(=O)N2C(C(=O)N3CCCC3C(=O)O)=C(CSc3nc(=O)c(=O)[nH]n3C)CS(=O)(=O)[C@H]12` (stereo partly drawn), the Inhibition (Cricetinae gen. sp. [13]) is reported as 80%, the Inhibition (Cricetinae gen. sp. [14]) is reported as 86% and the Inhibition (Cricetinae gen. sp. [15]) is reported as 100%. For the same compound, the Ki (Neutrophil elastase) was 0.25 µM, the half-life [9] was 46 h and the Inhibition (Cricetinae gen. sp. [16]) was 61%.

Work on `CO[C@H]1C(=O)N2C(C(=O)N3CCOCC3)=C(COC(C)=O)CS(=O)(=O)[C@H]12` yielded a k obs / 1 [6] of 35200 M⁻¹ s⁻¹, a half-life [9] of 13 h and an Inhibition (Cricetinae gen. sp. [17]) of -21%.

Compound `CO[C@H]1C(=O)N2C(C(=O)N(C)CC(=O)O)=C(COC(C)=O)C(C)S(=O)(=O)[C@H]12` (stereo partly drawn) has a k obs / 1 [6] of 1400 M⁻¹ s⁻¹ and a half-life [9] of 8 h.

For `CO[C@H]1C(=O)N2C(C(=O)N3CCC(O)C3)=C(COC(C)=O)CS(=O)(=O)[C@H]12` (stereo partly drawn), the k obs / 1 [6] was 12000 M⁻¹ s⁻¹.

For `CO[C@H]1C(=O)N2C(C(=O)N(C)CC(=O)O)=C(CSc3nnnn3C)CS(=O)(=O)[C@H]12`, the k obs / 1 [6] was 600 M⁻¹ s⁻¹.

Compound `CO[C@H]1C(=O)N2C(C(=O)N(C)CCC(=O)O)=C(CSc3nc(=O)c(=O)[nH]n3C)CS(=O)(=O)[C@H]12` has an Inhibition (Cricetinae gen. sp. [13]) of 45%, an Inhibition (Cricetinae gen. sp. [8]) of -23% and an Inhibition (Cricetinae gen. sp. [14]) of 74%. It also gave an Inhibition (Cricetinae gen. sp. [15]) of 96%, a k obs / 1 [6] of 1000 M⁻¹ s⁻¹ and an Inhibition (Cricetinae gen. sp. [10]) of 46%. For the same compound, the Inhibition (Cricetinae gen. sp. [11]) was 95% and the Inhibition (Cricetinae gen. sp. [12]) was 87%.

In the case of `CO[C@H]1C(=O)N2C(C(=O)N(C)CC(=O)OC(C)(C)C)=C(CSc3nnnn3CC(=O)O)CS(=O)(=O)[C@H]12`, the Inhibition (Cricetinae gen. sp. [13]) is reported as 20%, the Inhibition (Cricetinae gen. sp. [14]) is reported as 59% and the Inhibition (Cricetinae gen. sp. [15]) is reported as 91%. For the same compound, the k obs / 1 [6] was 20500 M⁻¹ s⁻¹.

Work on `CO[C@H]1C(=O)N2C(C(=O)N(C)Cc3ccccc3)=C(COC(=O)c3ccc(C(=O)O)cc3)CS(=O)(=O)[C@H]12` yielded a k obs / 1 [6] of 10000 M⁻¹ s⁻¹.

In the case of `CO[C@H]1C(=O)N2C(C(=O)N(C)CC(=O)OC(C)(C)C)=C(CSc3nc(=O)c(=O)[nH]n3C)CS(=O)(=O)[C@H]12`, the Inhibition (Cricetinae gen. sp. [3]) is reported as 84%, the Inhibition (Cricetinae gen. sp. [13]) is reported as 65% and the Inhibition (Cricetinae gen. sp. [14]) is reported as 94%. The Inhibition (Cricetinae gen. sp. [15]) was 98%, the Inhibition (Cricetinae gen. sp. [5]) was 38% and the k obs / 1 [6] was 19300 M⁻¹ s⁻¹. For the same compound, the Inhibition (Cricetinae gen. sp. [11]) was 89%.

In the case of `CO[C@H]1C(=O)N2C(C(=O)N3CCCC3)=C(COC(C)=O)CS(=O)(=O)[C@H]12`, the k obs / 1 [6] is reported as 27000 M⁻¹ s⁻¹ and the half-life [9] is reported as 16 h.

`CO[C@H]1C(=O)N2C(C(=O)NC(C)(C)C)=C(COC(C)=O)CS(=O)(=O)[C@H]12` gave a k obs / 1 [6] of 2200 M⁻¹ s⁻¹ and an Inhibition (Cricetinae gen. sp. [18]) of -5%.
